# Lmaj promast – inhibitors of Leishmania major promastigote growth; AID 1063; Leishmania major promastigotes, resazurin fluorescence viability; 200,000 compounds, 9% hits; inhibition, % at 10 µM;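 also: promastigotes grown with compound for 44 hours at 28 °C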
# Arbovirus anti – arbovirus infection inhibition; inhibition, % at 10 µM; arbovirus infection cell-based antiviral screen; 200,000 compounds, 0.37% hits; in the data active = inhibition above about 30%
# CHOP inh – blocks CHOP induction under ER stress; CHO-K1 CHOP-promoter luciferase, tunicamycin-induced, 15-18 h; inhibition, % at 10 µM; 220,000 compounds, 3.8% hits;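 active = compounds that reduced the stress-induced luciferase reporter signal by more than about 70% of percent inhibition, limit read from the data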
# PKD1 kinase inh – PKD1 (human) kinase inhibition; 200,000 compounds, 0.056% hits; PKD1 kinase fluorescence polarization assay; inhibition, % (concentration not given with the values); Q15139
# Target sequence (Q15139 whole entry, looked up): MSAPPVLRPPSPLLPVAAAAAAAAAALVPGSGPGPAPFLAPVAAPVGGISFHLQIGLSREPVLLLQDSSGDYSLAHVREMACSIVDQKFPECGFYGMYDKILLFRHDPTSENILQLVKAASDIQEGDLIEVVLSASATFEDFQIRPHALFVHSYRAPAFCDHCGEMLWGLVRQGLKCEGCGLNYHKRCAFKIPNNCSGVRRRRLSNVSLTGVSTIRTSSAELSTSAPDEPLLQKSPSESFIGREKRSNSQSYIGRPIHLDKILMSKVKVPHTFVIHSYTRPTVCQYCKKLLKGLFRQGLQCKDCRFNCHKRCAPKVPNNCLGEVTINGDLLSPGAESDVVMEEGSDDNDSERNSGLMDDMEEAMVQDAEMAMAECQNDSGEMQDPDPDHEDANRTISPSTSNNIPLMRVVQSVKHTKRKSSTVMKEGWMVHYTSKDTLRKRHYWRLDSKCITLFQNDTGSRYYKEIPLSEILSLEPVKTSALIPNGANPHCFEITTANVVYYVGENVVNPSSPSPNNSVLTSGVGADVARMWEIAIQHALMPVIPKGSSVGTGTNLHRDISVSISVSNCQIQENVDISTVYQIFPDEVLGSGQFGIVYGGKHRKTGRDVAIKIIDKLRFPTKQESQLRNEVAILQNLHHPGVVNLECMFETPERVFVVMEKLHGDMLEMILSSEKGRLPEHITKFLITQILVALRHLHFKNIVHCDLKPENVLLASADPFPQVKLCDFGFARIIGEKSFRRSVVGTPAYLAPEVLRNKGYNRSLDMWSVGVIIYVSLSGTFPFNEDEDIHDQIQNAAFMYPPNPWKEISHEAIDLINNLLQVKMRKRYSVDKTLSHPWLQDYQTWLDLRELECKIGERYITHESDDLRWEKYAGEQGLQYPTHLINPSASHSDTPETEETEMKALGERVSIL
# Wee1 degr inh – inhibitors of human Wee1 degradation; HeLa Luc-Wee1K328M stability, luciferase luminescence; 100% = proteasome inhibitor MG132 effect; 220,000 compounds, 1.2% hits; P30291; reporter increase, % at 5 µM;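 active = activation above the mean of all tested compounds plus 3 SD, set per screening run, cut at about 8.8% in these data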;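 also: cells exposed to compound for 20 h before luminescence read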
# Rad51 HR inh – Rad51 (human) homologous recombination inhibition; inhibition, % at 10 µM; hRad51 DNA strand exchange, fluorescence dequenching; 200,000 compounds, 0.085% hits; Q06609;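 active = inhibition above 40% at the single screening dose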
#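 System: hRad51 filaments on single-stranded DNA; reagent: Fluorescein- and BHQ1-tagged 47-mer duplex; compound dosing: one concentration, 10 µM final; timing: filaments 15 min 37 °C, then compound 30 min; measured by: fluorescein emission 520 nm, excitation 485 nm; benchmarks: per-plate controls and blanks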
# A number is an active result; . = inactive; / = not tested or not shown. This is a sample that favours compounds with a hit; in the whole collection about 12% have one here. Rule as the data show it, unless noted: active = inhibition above about 50%; inactive = the rest.
SMILES,Lmaj promast,Arbovirus anti,CHOP inh,PKD1 kinase inh,Wee1 degr inh,Rad51 HR inh
COc1ccc(/C=C/C(=O)c2cc(F)ccc2OC(=O)c2ccccc2C)cc1OC,60,.,.,.,.,.
COc1ccc(C(=O)NCC(c2cccnc2)N2CCN(c3ccccc3)CC2)cc1OC (stereo unspecified),81,.,.,.,.,.
COc1ccc(OC)c(NC(=O)c2ccc3c(=O)n(CCc4ccccc4)c(=S)[nH]c3c2)c1,.,.,100,.,.,.
O=C(c1cccs1)N1CCc2c([nH]c3ccccc23)C1c1ccccn1 (stereo unspecified),.,.,.,.,.,/
C/C(=N\NC(=O)Cc1cccc2ccccc12)c1ccncc1,.,.,.,.,.,.
Cc1cc(=O)oc2cc(OCC(=O)Nc3cccc(S(=O)(=O)N(C)C)c3)ccc12,60,.,.,.,9.6,.
CC(C)C(NC(=O)COc1ccc2ccccc2c1)C(=O)N/N=C/C=C/c1ccccc1 (stereo unspecified),.,.,86,.,.,.
Cc1ccc(-c2nc3ccccc3n3nnnc23)cc1,.,.,.,.,.,.
Cc1ccc2cc3c(N)[nH]nc3nc2c1,.,.,.,.,.,.
CCC(C)NCCCCOc1ccc(Cl)cc1C (stereo unspecified),97,.,.,.,.,.
COC(=O)c1ccc(-n2c(C)cc(-c3csc(NC(=O)c4ccc(S(=O)(=O)N(C)C)cc4)n3)c2C)cc1,56.9,.,.,.,.,.
Cc1cc(N2CCN(C)CC2)nc2ccc(NC(=S)N3CCC4(CC3)OCCO4)cc12,.,.,.,.,.,.
Cc1ccccc1NC(=S)N/N=C/C(C)c1ccccc1 (stereo unspecified),96.6,.,.,.,.,.
COc1ccc(-n2c(Cc3cccn3C)nnc2SCC(=O)Nc2cccc(Cl)c2)cc1,.,36,.,.,.,.
C=CCc1ccccc1OCC(O)CN1CCN(c2ccccc2OC)CC1 (stereo unspecified),.,.,.,.,.,.
O=C(COc1cccc(NC(=O)c2ccco2)c1)c1ccc(F)cc1,.,.,.,.,.,.
CN(c1cccc(NC(=O)CN(c2ccc(C34CC5CC(CC(C5)C3)C4)cc2)S(C)(=O)=O)c1)S(C)(=O)=O,90,.,.,.,.,.
Cc1nc2ccc(NC(=O)c3cccs3)cc2c(=O)n1Cc1ccc(Cl)cc1,.,.,.,.,.,.
CCCCSc1nnc(CCNC(=O)OC(C)(C)C)o1,/,/,.,/,.,.
O=C(CCl)c1ccc2c(c1)CCN2C(=O)C1CC1,100,.,109,.,.,.
Cn1c(N)c(C(=O)COC(=O)C2(c3ccccc3F)CCCC2)c(=O)n(C)c1=O,79,.,.,.,.,.
Fc1ccc(NC(=S)Nc2cc(-c3ccccc3)[nH]n2)cc1Cl,.,.,70,.,.,.
Cc1cc(Cl)c(OCCOCCN2CCCCC2)c(Br)c1,97,.,.,.,.,.
CCOc1cc(NC(=S)NCC2CCCO2)c(OCC)cc1NC(=O)c1ccccc1C (stereo unspecified),.,.,.,.,.,.
O=C(O)CCC(=O)Nc1cc(C(F)(F)F)cc(C(F)(F)F)c1,/,/,.,/,.,.
SMILES,Lmaj promast,Arbovirus anti,CHOP inh,PKD1 kinase inh,Wee1 degr inh,Rad51 HR inh
CN1CCN(c2ccccc2NC(=O)c2ccc(-c3ccc(Cl)cc3Cl)o2)CC1,99.2,.,.,.,.,.
O=C(Cn1cnc2cc([N+](=O)[O-])ccc2c1=O)NCCc1ccc(F)cc1,.,.,.,.,.,/
Cc1cc(=O)n2c(n1)SCOC2,/,/,.,/,.,.
O=C(Cc1cccs1)Nc1cccc(-c2ccc3nncn3n2)c1,.,.,.,.,.,.
O=C(Cn1ncc(N2CCCC2)c(Cl)c1=O)c1ccc(Cl)cc1,.,.,.,.,.,.
CC(C)(C)C(=O)Nc1cc(S(=O)(=O)N2CCCCC2)ccc1N1CCCCC1,.,.,.,.,.,.
COc1ccc(S(=O)(=O)N(Cc2ccccc2)c2ccccc2C(=O)Nc2ccccc2C(=O)NCc2ccco2)cc1,66.2,.,.,.,.,.
CCCN(CCC)Cc1c(C(=O)OCC)nnn1-c1nonc1N,.,.,86,.,.,/
Nc1nc(Nc2ccccc2F)nc(NCc2ccccc2)c1[N+](=O)[O-],/,/,.,/,9.6,.
CC(C)Oc1cc2oc(=O)c3c(c2cc1Cl)CCC3,.,.,82,.,.,.

# Screening results as filed in PubChem BioAssay.
